Test results as given in ChEMBL document CHEMBL3785082, “(±)-Homocrepidine A, a Pair of Anti-inflammatory Enantiomeric Octahydroindolizine Alkaloid Dimers from Dendrobium crepidatum” (J Nat Prod, 2016).
The source made the active and inactive calls. No cut-off for these calls is given here.

Legend:
RAW264.7 [1] = assay: Antiinflammatory activity in mouse RAW264.7 cells assessed as inhibition of LPS-induced NO production at 100 uM preincubated for 1 hr followed by LPS stimulation measured after 20 hrs by Griess assay; type: functional, cell-based
Method in brief: (§1)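 RAW 264.7 cells in DMEM with 10% FBS, penicillin/streptomycin, 2 mM L-glutamine and 1 mM nonessential amino acids, seeded at 4 × 10^5 cells/well, settled 4 h at 37 °C, 5% CO2. Compounds in 0.1% DMSO (final 0.1–100 μM) added 1 h before LPS (5 μg/mL solution). After a further 20 h, supernatant mixed 1:1 with Griess reagent for 5 min, A540 read. At least triplicate; indomethacin as reference.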

[2] = Cytotoxicity against mouse RAW264.7 cells assessed as inhibition of cell viability at 100 uM by MTT assay; type: cell-based; settings: read-out: INH
Method in brief: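 Same RAW 264.7 culture and plating as the nitrite assay: compounds in 0.1% DMSO added 1 h before LPS (5 μg/mL solution), then 20 h incubation. Viability read by standard MTT assay. At least triplicate.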

RAW264.7 [3] = assay: Antiinflammatory activity in mouse RAW264.7 cells assessed as inhibition of LPS-induced NO production preincubated for 1 hr followed by LPS stimulation measured after 20 hrs by Griess assay; type: functional, cell-based; method in brief: as §1
RAW264.7 [4] = assay: Antiinflammatory activity in mouse RAW264.7 cells assessed as inhibition of LPS-induced iNOS overexpression at 5 uM after 24 hrs by Western blot analysis; type: functional, cell-based
Method in brief: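 RAW 264.7 cells pretreated with 5 μg/mL LPS or solvent, then exposed to 5 μM compound for 24 h. Lysed in cold buffer with 1% PMSF; protein by Bradford, 25 μg run on SDS-PAGE, blotted to nitrocellulose, blocked in 5% milk/TBS-Tween 60 min. Anti-iNOS overnight at 4 °C, HRP secondary 1 h, ECL on film; densitometry normalized to β-actin. Mean ± SD, n = 3–5.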

[5] = Inhibition of L-rhamnosidase (unknown origin)

IC50 (RAW264.7 [3]) | Structure (SMILES) | inhibition (RAW264.7 [1]) | cytotoxicity at 100 µM [2] | inhibition (RAW264.7 [4]) | Ki [5]
 | CC(=O)[C@H]1[C@@H]2CC[C@H]3C[C@@H](C)[C@](O)(c4ccccc4)[C@H](C[C@@]1(C)O)N32 | inactive | < 10% |  | 
27.6 µM | CC(=O)CCCC[C@H]1C[C@@H](C)[C@@](O)(c2ccccc2)CN1 |  | < 10% |  | 
3.6 µM | C[C@H]1C[C@H]2CCCN2[C@@H](CC(=O)C[C@@H]2N3CCC[C@@H]3C[C@H](C)[C@@]2(O)c2ccccc2)[C@]1(O)c1ccccc1 |  |  | Active | 
22.8 µM | C[C@@H]1C[C@@H]2CCCN2[C@H](CC(=O)C[C@H]2N3CCC[C@H]3C[C@@H](C)[C@]2(O)c2ccccc2)[C@@]1(O)c1ccccc1 |  |  | inactive | 
14.7 µM | CC1CC2CCCN2C(CC(=O)CC2N3CCCC3CC(C)C2(O)c2ccccc2)C1(O)c1ccccc1 (racemic) |  | < 10% | inactive | 
 | O[C@@H]1[C@@H]2[C@@H](O)CCCN2C[C@@H]1O |  |  |  | 0.45 µM
